Test results published in ChEMBL document CHEMBL1135528, “Monocyclic human tachykinin NK-2 receptor antagonists as evolution of a potent bicyclic antagonist: QSAR and site-directed mutagenesis studies” (J Med Chem, 2002).
Numbering of substitutions follows the chain as printed. Calls of active or inactive are those of the source. The calls are words filed in the database; no cut-off is given here. Where a SMILES comes first, the peptide text is derived from it. Bridges are numbered along the chain shown (N, C = ends). [ ]: non-standard residue; d: D form. The star is where a group is joined. NH(β-GlcNAc) = CC(=O)N[C@@H]1[C@@H](O)[C@H](O)[C@@H](CO)O[C@H]1N*; Dap = NC[C@H](N)C(=O)O

Experiments:
[1] = test system: Substance-K receptor (Homo sapiens), P21452 [F293A]; assay: Binding affinity against F293A human neurokinin-2 receptor (hNK-2R) using [3H]nepadutant as a radioligand
Substance-K receptor (Homo sapiens), P21452 [F293A], sequence (P21452 whole entry F293A): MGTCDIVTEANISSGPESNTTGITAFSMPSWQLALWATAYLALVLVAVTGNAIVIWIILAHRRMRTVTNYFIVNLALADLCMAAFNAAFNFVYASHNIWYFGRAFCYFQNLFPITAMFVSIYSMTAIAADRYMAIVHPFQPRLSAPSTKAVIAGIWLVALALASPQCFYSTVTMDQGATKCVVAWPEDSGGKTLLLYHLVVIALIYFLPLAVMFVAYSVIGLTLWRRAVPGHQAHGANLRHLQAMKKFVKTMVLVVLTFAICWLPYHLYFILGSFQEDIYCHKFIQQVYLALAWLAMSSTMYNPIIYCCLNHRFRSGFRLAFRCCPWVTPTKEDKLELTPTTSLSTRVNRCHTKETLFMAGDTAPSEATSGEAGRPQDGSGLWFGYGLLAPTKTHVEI
In short: (§1)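 Membranes from cells stably transfected with wild-type or mutant hNK-2R, incubated with [3H]nepadutant for 60 min at 20 °C in 50 mM Tris-HCl pH 7.4 containing peptidase inhibitors, 150 mM NaCl, 5 mM MnCl2 and 1 g/L BSA. Competitors ranged 0.3 pM–10 μM. Nonspecific binding was defined with 1 mM unlabeled ligand. Bound label was collected by filtration and counted. Means from ≥3 duplicate experiments.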

[2] = test system: Substance-K receptor (Homo sapiens), P21452 [H198A]; assay: Binding affinity against H198A human neurokinin-2 receptor (hNK-2R) using [3H]nepadutant as a radioligand; in short: as §1
Substance-K receptor (Homo sapiens), P21452 [H198A], sequence (P21452 whole entry H198A): as the sequence (P21452 whole entry F293A) above, with H198A, A293F counted along it

[3] = biological target: T1, Substance-K receptor (Homo sapiens) (UniProt P21452); assay: Binding affinity against wild-type human Wild-type tachykinin receptor 2 (hNK-2R) using [125I]-NKA as a radioligand
T1 sequence (whole entry): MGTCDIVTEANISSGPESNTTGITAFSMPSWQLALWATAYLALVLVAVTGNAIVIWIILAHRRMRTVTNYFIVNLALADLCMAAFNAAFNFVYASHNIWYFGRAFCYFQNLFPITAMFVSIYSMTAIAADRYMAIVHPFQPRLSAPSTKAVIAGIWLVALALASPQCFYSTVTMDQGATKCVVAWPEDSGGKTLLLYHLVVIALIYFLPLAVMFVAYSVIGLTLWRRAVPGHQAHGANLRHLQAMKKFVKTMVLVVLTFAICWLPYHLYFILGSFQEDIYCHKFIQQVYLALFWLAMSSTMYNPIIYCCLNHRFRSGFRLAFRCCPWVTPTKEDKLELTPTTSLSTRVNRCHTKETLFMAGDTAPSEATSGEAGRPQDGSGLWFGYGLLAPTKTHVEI

[4] = test system: T2, Substance-K receptor (Homo sapiens), P21452 [Y266F]
T2 sequence (whole entry): T1 sequence (whole entry) with Y266F

[5] = test system: Substance-K receptor (Homo sapiens), P21452 [T171A]; assay: Binding affinity against T171A human neurokinin-2 receptor (hNK-2R) using [3H]nepadutant as a radioligand; UB is undetectable binding; in short: as §1
Substance-K receptor (Homo sapiens), P21452 [T171A], sequence (P21452 whole entry T171A): as the sequence (P21452 whole entry F293A) above, with T171A, A293F counted along it

[6] = test system: Substance-K receptor (Homo sapiens), P21452 [Q109A]; assay: Binding affinity against Q109A human neurokinin-2 receptor (hNK-2R) using [3H]nepadutant as a radioligand; in short: as §1
Substance-K receptor (Homo sapiens), P21452 [Q109A], sequence (P21452 whole entry Q109A): as the sequence (P21452 whole entry F293A) above, with Q109A, A293F counted along it

[7] = test system: T3, Substance-K receptor (Homo sapiens), P21452 [W263A]; assay: Binding affinity against W263A human neurokinin-2 receptor (hNK-2R) using [3H]nepadutant as a radioligand; UB is Undetectable Binding; in short: as §1
T3 sequence (whole entry): T1 sequence (whole entry) with W263A

[8] = test system: Substance-K receptor (Homo sapiens), P21452 [Y289T]; assay: Binding affinity against Y289T human neurokinin-2 receptor (hNK-2R) using [3H]nepadutant as a radioligand; in short: as §1
Substance-K receptor (Homo sapiens), P21452 [Y289T], sequence (P21452 whole entry Y289T): as the sequence (P21452 whole entry F293A) above, with Y289T, A293F counted along it

[9] = test system: T3, Substance-K receptor (Homo sapiens), P21452 [W263A]; assay: Binding affinity against W263A human neurokinin-2 receptor (hNK-2R) using [3H]SR-48,968 as a radioligand
In short: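 Radioligand [3H]SR48968 was incubated for 30 min at 20 °C with membranes from stably transfected wild-type or mutant hNK-2R cells, in Tris-HCl 50 mM pH 7.4 buffer with protease inhibitors, NaCl, MnCl2 and BSA. Test ligands ranged 0.3 pM–10 μM, with nonspecific binding in 1 mM unlabeled ligand. Filtration through PEI-soaked filters was followed by scintillation counting. pKi was derived by curve fitting, duplicate determinations.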

[10] = test system: Substance-K receptor (Homo sapiens), P21452 [F112A]; assay: Binding affinity against F112A human neurokinin-2 receptor (hNK-2R) using [3H]nepadutant as a radioligand; in short: as §1
Substance-K receptor (Homo sapiens), P21452 [F112A], sequence (P21452 whole entry F112A): as the sequence (P21452 whole entry F293A) above, with F112A, A293F counted along it

[11] = test system: Substance-K receptor (Homo sapiens), P21452 [Y206F]; assay: Binding affinity against Y206F human neurokinin-2 receptor (hNK-2R) using [3H]nepadutant as a radioligand; in short: as §1
Substance-K receptor (Homo sapiens), P21452 [Y206F], sequence (P21452 whole entry Y206F): as the sequence (P21452 whole entry F293A) above, with Y206F, A293F counted along it

[12] = test system: T4, Substance-K receptor (Homo sapiens), P21452 [C167A]; assay: Binding affinity against C167A human neurokinin-2 receptor (hNK-2R) using [3H]nepadutant as a radioligand; UB is Undetectable Binding; in short: as §1
T4 sequence (whole entry): T1 sequence (whole entry) with C167A

[13] = test system: Substance-K receptor (Homo sapiens), P21452 [Y269A]; assay: Binding affinity against Y269A human neurokinin-2 receptor (hNK-2R) using [3H]nepadutant as a radioligand; in short: as §1
Substance-K receptor (Homo sapiens), P21452 [Y269A], sequence (P21452 whole entry Y269A): as the sequence (P21452 whole entry F293A) above, with Y269A, A293F counted along it

[14] = test system: Substance-K receptor (Homo sapiens), P21452 [I202F]; assay: Binding affinity against I202F human neurokinin-2 receptor (hNK-2R) using [3H]nepadutant as a radioligand; in short: as §1
Substance-K receptor (Homo sapiens), P21452 [I202F], sequence (P21452 whole entry I202F): as the sequence (P21452 whole entry F293A) above, with I202F, A293F counted along it

- KD/Ki [1]: 7.4 nM
- KD/Ki [2]: 11.5 nM
- KD/Ki [3]: 2.4 nM
- KD/Ki [4]: 16.3 nM
- UB [5]: inactive
- KD/Ki [6]: 0.85 nM
- UB [7]: inactive
- KD/Ki [8]: 11.2 nM
- KD/Ki [9]: 502 nM
- KD/Ki [10]: 22.1 nM
- KD/Ki [11]: 1.1 nM
- UB [12]: inactive
- KD/Ki [13]: 19 nM
- KD/Ki [14]: 0.44 nM
Structure (SMILES): CC(=O)N[C@@H]1[C@@H](O)[C@H](O)[C@@H](CO)O[C@H]1NC(=O)C[C@@H]1NC(=O)[C@H](CC(C)C)NC(=O)[C@@H]2CNC(=O)C[C@H](NC1=O)C(=O)N[C@@H](Cc1c[nH]c3ccccc13)C(=O)N[C@@H](Cc1ccccc1)C(=O)N2 (cyclo(D(NH(β-GlcNAc))DWF[Dap]L); lactam 2-5)
